Experimental data: publication PMC4806784 (Investigational new drugs, 2015)
Where two headings read alike, the source gives them in different places.

Format: in vivo, human
Conditions: human, plasma, oral; for concentration at 12 h: C12h; for AUC(0-t): AUC0-12h
Summary of the method: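 Test compound was given as oral capsules with […] water after a 2-h fast, BID Q12hr, 3–6 patients per dose level. Docetaxel 60 mg/m2 was a 1-h IV infusion 2 h beforehand. […] was sampled on Cycle 1 Day 1 (predose, 0.5–24 h after dose 1) and Day 2 (predose, 0.5–44 h after dose 4). Analysis was non-compartmental, with AUC by linear-up/log-down trapezoidal method and Cmax/Tmax by inspection.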

[1] = 200 mg/day, Panel 1 (MT), Dose 4
[2] = 400 mg/day, Panel 1 (MT), Dose 1
[3] = 400 mg/day, Panel 1 (MT), Dose 4
[4] = 800 mg/day, Panel 1 (MT), Dose 1
[5] = 800 mg/day, Panel 1 (MT), Dose 4
[6] = 1200 mg/day, Panel 1 (MT), Dose 1
[7] = 1200 mg/day, Panel 1 (MT), Dose 4
[8] = 1500 mg/day, Panel 1 (MT), Dose 1
[9] = 1500 mg/day, Panel 1 (MT), Dose 4
[10] = 1800 mg/day, Panel 1 (MT), Dose 1
[11] = 1800 mg/day, Panel 1 (MT), Dose 4

## O=C(O)[C@]1(Cc2cccc(Nc3nccs3)n2)CC[C@@H](Oc2cccc(Cl)c2F)CC1 [MK-5108]
[1]
  concentration at 12 h: 1.92 ± 1.91 µM
  Cmax: 4.8 ± 1 µM
200 mg/day, Panel 1 (MT), Dose 1
  Cmax: 3.9 ± 0.7 µM
200 mg/day, Tmax, Panel 1 (MT), Dose 1, median (range)
  Tmax: 4 h
200 mg/day, Tmax, Panel 1 (MT), Dose 4, median (range)
  Tmax: 4 h
200 mg/day, t1/2, 200 mg/day, Panel 1 (MT), Dose 4
  half-life: 9.3 ± 1.2 h
[2]
  AUC(0-t): 27 ± 12.2 µM·h
  concentration at 12 h: 0.25 ± 0.13 µM
  Cmax: 6.7 ± 2.4 µM
[3]
  AUC(0-t): 75.7 ± 46.2 µM·h
  concentration at 12 h: 2.02 ± 1.52 µM
  Cmax: 11 ± 5.3 µM
400 mg/day, Tmax, Panel 1 (MT), Dose 1, median (range)
  Tmax: 2 h
400 mg/day, Tmax, Panel 1 (MT), Dose 4, median (range)
  Tmax: 6 h
400 mg/day, t1/2, 400 mg/day, Panel 1 (MT), Dose 4
  half-life: 8.7 ± 6.7 h
[4]
  AUC(0-t): 69 ± 41.9 µM·h
  concentration at 12 h: 1.68 ± 1.91 µM
  Cmax: 19.5 ± 5.5 µM
[5]
  AUC(0-t): 95.5 ± 44.9 µM·h
  concentration at 12 h: 4.53 ± 2.68 µM
  Cmax: 20 ± 11 µM
800 mg/day, Tmax, Panel 1 (MT), Dose 1, median (range)
  Tmax: 1 h
800 mg/day, Tmax, Panel 1 (MT), Dose 4, median (range)
  Tmax: 1 h
800 mg/day, t1/2, 800 mg/day, Panel 1 (MT), Dose 4
  half-life: 11.1 ± 1.1 h
[6]
  AUC(0-t): 96.6 ± 45.6 µM·h
  concentration at 12 h: 2.12 ± 2.09 µM
  Cmax: 22.3 ± 12.7 µM
[7]
  AUC(0-t): 116 ± 61.4 µM·h
  concentration at 12 h: 3.31 ± 0.53 µM
  Cmax: 25 ± 9.4 µM
1200 mg/day, Tmax, Panel 1 (MT), Dose 1, median (range)
  Tmax: 2 h
1200 mg/day, Tmax, Panel 1 (MT), Dose 4, median (range)
  Tmax: 3 h
1200 mg/day, t1/2, 1200 mg/day, Panel 1 (MT), Dose 4
  half-life: 8.3 ± 3.3 h
[8]
  AUC(0-t): 83.2 ± 50.8 µM·h
  concentration at 12 h: 1.04 ± 0.4 µM
  Cmax: 20.8 ± 10.6 µM
[9]
  AUC(0-t): 131 ± 53.2 µM·h
  concentration at 12 h: 2.8 ± 1.26 µM
  Cmax: 28.9 ± 13.6 µM
1500 mg/day, Tmax, Panel 1 (MT), Dose 1, median (range)
  Tmax: 2 h
1500 mg/day, Tmax, Panel 1 (MT), Dose 4, median (range)
  Tmax: 2 h
1500 mg/day, t1/2, 1500 mg/day, Panel 1 (MT), Dose 4
  half-life: 11.4 ± 2 h
[10]
  AUC(0-t): 101 ± 39.3 µM·h
  concentration at 12 h: 4.78 ± 4.64 µM
  Cmax: 24.8 ± 9.6 µM
[11]
  AUC(0-t): 234 ± 62.7 µM·h
  concentration at 12 h: 6.85 ± 3.96 µM
  Cmax: 50.2 ± 11.4 µM
1800 mg/day, Tmax, Panel 1 (MT), Dose 1, median (range)
  Tmax: 2 h
1800 mg/day, Tmax, Panel 1 (MT), Dose 4, median (range)
  Tmax: 3 h
1800 mg/day, t1/2, 1800 mg/day, Panel 1 (MT), Dose 4
  half-life: 6.6 ± 0.6 h
Median Tmax, following the first dose, across dose levels
  Tmax: 1 to 4 h
Median Tmax, following the fourth dose, across dose levels
  Tmax: 1 to 6 h
Mean t1/2, range across dose levels, across both panels
  half-life: 6.6 to 13.5 h
t1/2 range (variable), following Dose 4
  half-life: 5 to 29 h
